# High-throughput results deposited in PubChem by The Scripps Research Institute Molecular Screening Center.
# CHRM5 antagonist: CHRM5 antagonism in calcium assay | CHO-hM5 cells, Fluo-8 calcium fluorescence, ACh EC80 | inhibition, % at 3 µM | 360,000 tested, 0.59% active | AID 624040;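 active = inhibition above a per-plate cutoff, the mean of that plate's test compounds plus 3 SD, cut at about 27% in these data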;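 also: 0% = acetylcholine EC80 with DMSO and 100% = DMSO without agonist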
# CHRM5 agonist: agonists of human muscarinic M5 receptor (CHRM5); P08912; CHO-K1 hM5 cells, Fluo-8 calcium fluorescence; 0% DMSO wells, 100% maximal acetylcholine response; activation, % at 3 µM; 360,000 tested, 0.19% active; AID 624037;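 active = activation above the run's mean over test compounds plus 3 SD, cut at about 23% in these data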;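 also: signal is peak over basal fluorescence ratio across the kinetic read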
# M4 PAM: CHRM4 positive allosteric modulation | P08173 | CHO-K1 hM4/Gqi5, Fluo-8 calcium fluorescence, ACh EC20; 0% = ACh EC20, 100% = maximal ACh | activation, % at 3 µM | 360,000 tested, 0.4% active | AID 624126;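 active = activation above its plate's cutoff, the mean activation of sample wells plus 3 SD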
# Target sequence (P08173 whole entry, looked up): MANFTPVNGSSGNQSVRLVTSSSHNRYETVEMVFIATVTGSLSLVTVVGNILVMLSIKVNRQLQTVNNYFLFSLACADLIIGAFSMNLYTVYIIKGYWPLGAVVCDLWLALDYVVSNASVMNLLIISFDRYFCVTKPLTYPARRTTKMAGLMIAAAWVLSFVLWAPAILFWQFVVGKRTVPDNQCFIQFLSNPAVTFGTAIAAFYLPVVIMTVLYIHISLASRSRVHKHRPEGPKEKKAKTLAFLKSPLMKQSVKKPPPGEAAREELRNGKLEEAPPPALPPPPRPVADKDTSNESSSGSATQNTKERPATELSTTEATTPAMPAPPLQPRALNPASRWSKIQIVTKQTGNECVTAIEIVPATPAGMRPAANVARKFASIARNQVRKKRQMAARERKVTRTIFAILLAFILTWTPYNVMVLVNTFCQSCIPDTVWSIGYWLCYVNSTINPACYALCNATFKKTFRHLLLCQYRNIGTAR
# CHRM5 PAM: positive allosteric modulators of human muscarinic M5 receptor; P08912; CHO-K1 hM5, Fluo-8 calcium, ACh EC20 PAM; 0% = ACh EC20, 100% = ACh EC100; activation, % at 3 µM; 360,000 tested, 0.3% active;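 active = activation above the run cutoff, the mean activation of all test compounds plus 3 SD, cut at about 18% in these data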
#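 Probe or stimulus: acetylcholine, EC20 level; Assay system: human M5 receptor in CHO-K1 cells; Schedule: compound preincubation 140 s before EC20 acetylcholine addition; Technique: intracellular calcium via Fluo-8 fluorescence; Dosing: single-point, 3 µM nominal; Read-out basis: percent activation from peak-over-basal fluorescence ratio, scaled EC20-to-EC100 acetylcholine; Repeats: one well per compound, no replicates.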
# M4 antag: CHRM4 antagonism in calcium assay; 360,000 tested, 0.73% active; inhibition, % at 3 µM; CHO-hM4 cells, ACh EC80, Fluo-8 calcium fluorescence; P08173;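 active = inhibition above its plate's cutoff, the mean inhibition of sample wells plus 3 SD, cut at about 27% in these data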;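 also: 0% = acetylcholine EC80 with DMSO and 100% = DMSO without agonist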
# M4 ag: CHRM4 agonism in calcium assay | 360,000 tested, 0.14% active | activation, % at 3 µM | AID 624127 | CHO-K1 hM4/Gqi5, Fluo-8 calcium fluorescence; vehicle 0%, full acetylcholine response 100% | P08173;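 active = activation above the run mean over all test wells plus 3 SD, cut at about 32% in these data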;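 also: peak over basal fluorescence ratio per well then scaled between controls; 0% = DMSO wells and 100% = acetylcholine at EC100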
# * = called active by the depositor; ! = not confirmed by another sample. Shown are actives, neighbours in structure and some others; about 1.8% of the full set was active somewhere.
SMILES,CHRM5 antagonist,CHRM5 agonist,M4 PAM,CHRM5 PAM,M4 antag,M4 ag
CCC1(c2ccccc2)NC(=O)N(CC(=O)Nc2ccc(N3CCOCC3)cc2)C1=O (stereo unspecified),12,1,1,-19,13,0
CCN(C(=O)COC(=O)c1cc2ccccc2cc1OC)c1c(N)n(Cc2ccccc2)c(=O)[nH]c1=O,11,-1,22*,1,-13,1
CN(CC(=O)Nc1cccc(C#N)c1)Cc1ccc(Cl)cc1,6,-4,6,1,-9,3
COc1ccc(NC(=S)Nc2cccc([N+](=O)[O-])c2)cc1,0,2,3,-2,6,4
CC(=O)N1CCCc2cc(S(=O)(=O)N3CCCC(C(=O)N4CCN(c5cc(C)ccc5C)CC4)C3)ccc21 (stereo unspecified),21,2,-27,-18,-14,37*
Cn1nccc1C(=O)N1CCN(c2ccccc2F)CC1,6,-3,-4,0,11,0
COc1ccc(Cc2nnc(SCC(=O)Nc3cc(Cl)ccc3C)[nH]c2=O)cc1,1,-4,-2,2,2,0
c1ccc(Cn2nnnc2-c2ccco2)cc1,-20,0,37*,14,4,1
CC1(C(=O)NCC2CC2)Cc2c(-c3cccc(C(F)(F)F)c3)ccnc2O1 (stereo unspecified),-3,0,2,1,4,0
Cc1sc2nc(C3CC3)nc(N3CCN(C(=O)c4ccccc4F)CC3)c2c1C,9,-5,-4,3,5,3
Cc1cc(/C=N/n2cnnc2)c(C)n1-c1ccc(OCc2ccc(Cl)cc2)cc1,25,-5,-12,-15,30*,5
CC1=C(C(=O)NCc2ccc3c(c2)OCO3)C2(CCC(C)CC2)OC1=O (stereo unspecified),8,-1,-18,-21,60*,4
O=c1[nH]c(C2CCN(S(=O)(=O)c3ccc(S(=O)(=O)NC4CC4)cc3)CC2)nc2c1nnn2Cc1cccc(F)c1,7,-4,-20,0,45*,0
COc1ccc(/C=C/c2ccc3ccccc3[n+]2C)cc1OC,0,-7,-4,-4,-17,1
O=C(NC1CCCN(c2ccc(C(F)(F)F)cn2)C1)c1ccnc(Cl)c1 (stereo unspecified),-4,-2,20*,3,5,4
O=C(CN1C(=O)NC(c2ccccc2)(c2ccccc2)C1=O)NCc1ccc(F)cc1,-3,4,6,-4,-10,7
CCCCNC(=S)Nc1ccccc1Cc1ccccc1,-6,-5,0,23*,1,1
C[C@]12CC[C@H]3[C@@H](CCC4=CC(=O)CC[C@@]43C)[C@@H]1CC[C@@H]2C(=O)CO,-5,2,-1,-1,-6,2
CCOC(=O)C1=C(Nc2ccc(Cl)cc2)OCC1=O,8,0,10,2,-16,-2
CN1C(=S)SC(C)(C)C1(C)NO (stereo unspecified),-12,-1,7,26*,-2,1
CC(=O)N1c2ccc(S(=O)(=O)NCC3CCC(C(=O)NC4CCCCC4)CC3)cc2CC1C (stereo unspecified),4,-3,-4,0,1,7
Cc1ccc(F)c(S(=O)(=O)NC(=O)C2(C)CCN2C(=O)c2ccc(C3CCCCC3)cc2)c1 (stereo unspecified),-5,1,4,1,-13,1
Cc1cc(NC(=O)C(C)SCC(=O)OCc2ccc([N+](=O)[O-])cc2)no1 (stereo unspecified),-7,-3,1,9,1,0
Cc1cc(SCC(=O)O)nc2ccccc12,-12,3,14,18*!,-8,1
Cc1cc(C(=O)N2CCC2(C)C(=O)NCc2cccc3ccccc23)nn1C (stereo unspecified),4,0,0,-8,-7,1
SMILES,CHRM5 antagonist,CHRM5 agonist,M4 PAM,CHRM5 PAM,M4 antag,M4 ag
C[C@@H]1CN([C@@H](C)CO)C(=O)c2cc(Br)cnc2O[C@H]1CN(C)C(=O)c1ccc2c(c1)OCO2,10,0,2,-2,0,1
Cc1nc2ccc(NC(=O)c3cc(S(=O)(=O)N(C)c4ccccc4)ccc3Cl)cc2s1,29*,12,-21,-16,7,20
CN(CC(=O)Nc1ccccc1C(F)(F)F)C(=O)C1=COCCO1,-7,4,7,3,-11,1
Cc1cccnc1CN1CCN(Cc2nc(C(c3ccccc3)c3ccccc3)no2)CC1,9,-19,-55,-36,36*,1
COc1cc(CNc2ccccc2)c([N+](=O)[O-])cc1OC,10,2,-3,0,5,3
COc1cccc(C2=NOC(C(=O)Nc3ccc4c(c3)OCO4)C2)c1OC (stereo unspecified),6,1,0,-8,-1,7
CCSC(=O)N1c2ccc(OC)cc2C=CC1C#N (stereo unspecified),3,-3,-3,-11,9,1
O=S(=O)(c1ccc(N2CCCCCC2)nc1)N1CCCC1,-5,-11,-17,-16,29*,0
Cc1c(-c2ccccc2)[n+](=O)c(-c2ccc(Br)cc2)c(C)n1[O-],3,1,-5,3,0,2
COc1cc(/C=C2/SC(=S)N(Cc3ccccc3)C2=O)cc(Cl)c1O,33*,8,-13,-5,18,16
CCOC(=O)c1ccccc1Cc1nc2ccccc2c(=O)[nH]1,44*,-10,-6,-21,-2,1
CC(O)CN(C)CC/C=C1/c2ccccc2CSc2ccccc21 (stereo unspecified),25,-8,-14,-22,19,1
CN(C)Cc1c(C(=O)N/N=C/CCc2ccccc2)nnn1-c1nonc1N,6,-2,6,-2,-8,2
COCCCn1c(C)cc(C(=O)CN2c3cccc4cccc(c34)S2(=O)=O)c1C,14,2,-4,-7,6,8
CCN(c1ccc(C)cc1C)S(=O)(=O)c1nnc(NC(=O)c2ccco2)s1,-5,-3,1,0,-23,6
COC(=O)CSc1nc2ccc(NC(=O)CSc3nnnn3Cc3ccccc3)cc2s1,13,-4,-8,-36,27*,9
O=C(COC(=O)C1(c2ccccc2)CC1)NNC(=O)c1ccccc1,10,3,3,-9,1,1
